Test results: ChEMBL document CHEMBL2202972, “Synthesis and biological evaluation of 2-substituted-4-(3',4',5'-trimethoxyphenyl)-5-aryl thiazoles as anticancer agents” (Bioorg Med Chem, 2012)
pIC50: −log10 of the molar value. Calls of active or inactive are those of the source. No cut-off for these calls is given here.

Legend:
[1] = Antiproliferative activity against human doxorubicin-resistant LoVo/DX cells overexpressing P-glycoprotein after 72 hrs by MTT assay; assay type: functional, cell-based
Outline: (§1)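 Resistant sublines cultured under selection: LoVo^Doxo (doxorubicin-resistant LoVo subclone) in complete Ham's F12 with doxorubicin 0.1 μg/mL; A549-T12 in complete DMEM with taxol 12 nM. Seeded at 8 × 10³ per well, 18 h preincubation, then 72 h compound exposure at 37 °C. MTT read-out.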

Bos taurus = species: Bos taurus; experiment: Displacement of [3H]colchicine from tubulin in bovine brain at 5 uM DEAE-cellulose filter method
LoVo [2] = experiment: Resistance ratio of IC50 for human doxorubicin-resistant LoVo/DX cells overexpressing P-glycoprotein to IC50 for human LoVo cells; assay type: functional
[3] = Antiproliferative activity against human taxol-resistant A549-T12 cells expressing tubulin mutant gene after 72 hrs by MTT assay; assay type: functional, cell-based; conditions: A549, 72 h; outline: as §1
LoVo [4] = experiment: Antiproliferative activity against human LoVo cells after 72 hrs by MTT assay; assay type: functional, cell-based
Outline: (§2)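 Cells seeded at 8 × 10³ per well and incubated 18 h at 37 °C, 5% CO₂, then exposed to a range of compound concentrations for 72 h at 37 °C. Jurkat and HL-60 were grown in RPMI-1640, the others in DMEM, with penicillin, streptomycin and 10% FBS. DMSO stocks (10 mM); DMSO ≤0.25% final. Viability by MTT. […] Mean ± SE of ≥3 independent experiments.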

[5] = Inhibition of bovine brain tubulin polymerization preincubated for 15 mins by turbidimetric analysis; set-up: species or system Bos taurus
Outline: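 Bovine brain tubulin (10 μM) in glutamate buffer preincubated with varying compound concentrations for 15 min at 30 °C, then chilled to 0 °C. GTP 0.4 mM added and mixtures warmed to 30 °C in a spectrophotometer; assembly followed by turbidity at 350 nm.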

A549 [6] = experiment: Antiproliferative activity against human A549 cells after 72 hrs by MTT assay; assay type: functional, cell-based; conditions: A549, 72 h
[7] = Antiproliferative activity against human vinblastine-resistant CEM/VBL100 cells overexpressing P-glycoprotein after 72 hrs by MTT assay; assay type: functional, cell-based; conditions: CEM/VBL100, 72 h
HL-60 = experiment: Antiproliferative activity against human HL60 cells after 72 hrs by MTT assay; assay type: functional, cell-based; conditions: HL-60, 72 h
CCRF-CEM [8] = experiment: Resistance ratio of IC50 for human vinblastine-resistant CEM/VBL100 cells overexpressing P-glycoprotein to IC50 for human CEM cells; assay type: functional
HeLa [9] = experiment: Antiproliferative activity against human HeLa cells after 72 hrs by MTT assay; assay type: functional, cell-based
CCRF-CEM [10] = experiment: Antiproliferative activity against human CEM cells after 72 hrs by MTT assay; assay type: functional, cell-based
HT-29 = experiment: Antiproliferative activity against human HT-29 cells after 72 hrs by MTT assay; assay type: functional, cell-based; conditions: HT-29, 72 h
Jurkat [11] = experiment: Antiproliferative activity against human Jurkat cells after 72 hrs by MTT assay; assay type: functional, cell-based; outline: as §2
MCF7 = experiment: Antiproliferative activity against human MCF7 cells after 72 hrs by MTT assay; assay type: functional, cell-based; conditions: MCF7, 72 h
A549 [12] = experiment: Resistance ratio of IC50 for human taxol-resistant A549-T12 cells expressing tubulin mutant gene to IC50 for human A549 cells; assay type: functional
HeLa [13] = experiment: Induction of apoptosis in human HeLa cells assessed as appearance of cleaved caspase-8 protein at 250 to 500 nM after 24 to 48 hrs by Western blot analysis; assay type: functional, cell-based
Outline: (§3)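 HeLa cells treated for 24 or 48 h, washed twice with ice-cold PBS and lysed on ice 30 min; lysates spun at 15000 ×g, 4 °C. Protein (20 μg) resolved by SDS–PAGE on 7.5–15% gels and blotted to PVDF. Specific primary antibodies for 2 h at room temperature, then peroxidase secondary for 60 min, ECL detection. Membranes stripped and reprobed for β-actin as loading control.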

HeLa [14] = experiment: Effect on cyclin B expression in human HeLa cells at 250 to 500 nM after 24 hrs by Western blot analysis; assay type: functional, cell-based; outline: as §3
HeLa [15] = experiment: Induction of survivin phosphorylation at Thr34 in human HeLa cells at 250 to 500 nM after 24 to 48 hrs by Western blot analysis
PBL = experiment: Growth inhibition of PHA-stimulated human PBL after 72 hrs by MTT assay; assay type: functional
HeLa [16] = experiment: Induction of apoptosis in human HeLa cells assessed as disappearance of uncleaved caspase-2 protein at 250 to 500 nM after 24 to 48 hrs by Western blot analysis; assay type: functional, cell-based; outline: as §3
HeLa [17] = experiment: Induction of apoptosis in human HeLa cells at 500 nM after 24 to 48 hrs by Annexin V-FITC/propidium iodide staining based biparametric cytofluorimetric analysis; assay type: functional, cell-based
Outline: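 HeLa cells treated at 250 or 500 nM for 24 or 48 h, then labelled with annexin-V-FITC (phosphatidylserine) plus propidium iodide. Red and green fluorescence measured by biparametric flow cytometry. Mean ± SEM of three independent experiments.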

HeLa [18] = experiment: Effect on Bax expression in human HeLa cells at 250 to 500 nM after 24 to 48 hrs by Western blot analysis; assay type: functional, cell-based; outline: as §3
HeLa [19] = experiment: Cell cycle arrest in human HeLa cells assessed as accumulation of cells at G2/M phase at 125 nM after 24 hrs by propidium iodide staining based flow cytometric analysis; assay type: functional
Outline: (§4)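 HeLa or Jurkat cells (5 × 10⁵, exponential growth) treated 24 h with 31–500 nM compound. Cells fixed in ice-cold 70% ethanol, treated with lysis buffer containing RNase A and 0.1% Triton X-100, then stained with propidium iodide. DNA content measured by flow cytometry to give phase distribution. Mean ± SEM of three independent experiments.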

HeLa [20] = experiment: Induction of apoptosis in human HeLa cells assessed as ROS production; assay type: functional, cell-based
[21] = target: T1, M-phase inducer phosphatase 3 (Homo sapiens) (UniProt P30307); experiment: Induction of cdc25C phosphorylation in human HeLa cells assessed as cdc2 kinase dephosphorylation at Tyr15 in human HeLa cells at 250 to 500 nM after 24 to 48 hrs by Western blot analysis; assay type: cell-based; outline: as §3
T1 sequence (whole entry): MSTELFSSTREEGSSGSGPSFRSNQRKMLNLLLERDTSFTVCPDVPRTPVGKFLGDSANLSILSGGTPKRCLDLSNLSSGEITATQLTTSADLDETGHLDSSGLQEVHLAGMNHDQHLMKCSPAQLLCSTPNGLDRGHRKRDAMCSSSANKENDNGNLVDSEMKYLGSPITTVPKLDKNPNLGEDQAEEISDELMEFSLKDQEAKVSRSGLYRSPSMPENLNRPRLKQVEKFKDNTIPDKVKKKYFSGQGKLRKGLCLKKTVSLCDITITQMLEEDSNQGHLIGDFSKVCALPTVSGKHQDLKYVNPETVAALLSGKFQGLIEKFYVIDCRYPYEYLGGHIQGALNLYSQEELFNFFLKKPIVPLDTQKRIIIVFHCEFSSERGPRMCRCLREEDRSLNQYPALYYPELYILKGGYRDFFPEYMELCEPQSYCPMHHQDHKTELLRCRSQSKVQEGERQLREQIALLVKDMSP

HeLa [22] = experiment: Downregulation of Xiap expression in human HeLa cells at 250 to 500 nM after 24 hrs by Western blot analysis; assay type: functional, cell-based; outline: as §3
Jurkat [23] = experiment: Cell cycle arrest in human Jurkat cells assessed as accumulation of cells at G2/M phase at 125 nM after 24 hrs by propidium iodide staining based flow cytometric analysis; assay type: functional; outline: as §4
HeLa [24] = experiment: Induction of apoptosis in human HeLa cells assessed as mitochondrial polarization; assay type: functional, cell-based
HeLa [25] = experiment: Induction of apoptosis in human HeLa cells assessed as caspase-3 activation at 250 to 500 nM after 24 to 48 hrs by Western blot analysis; assay type: functional, cell-based; outline: as §3
HeLa [26] = experiment: Downregulation of Bcl-2 expression in human HeLa cells at 250 to 500 nM after 24 to 48 hrs by Western blot analysis; assay type: functional, cell-based; outline: as §3
HeLa [27] = experiment: Induction of apoptosis in human HeLa cells assessed as effect on caspase-9 activation at 250 to 500 nM after 24 to 48 hrs by Western blot analysis; assay type: functional, cell-based; outline: as §3
[28] = target: T1, M-phase inducer phosphatase 3 (Homo sapiens); experiment: Induction of cdc25C phosphorylation in human HeLa cells at 250 to 500 nM after 24 to 48 hrs by Western blot analysis; assay type: cell-based; outline: as §3
HeLa [29] = experiment: Induction of apoptosis in human HeLa cells assessed as increase in caspase-3-mediated PARP cleavage at 250 to 500 nM after 24 to 48 hrs by Western blot analysis; assay type: functional, cell-based; outline: as §3
[30] = Growth inhibition of human resting PBL after 72 hrs by MTT assay; assay type: cell-based; conditions: resting peripheral blood lymphocytes (PBL)
HeLa [31] = experiment: Downregulation of Mcl-1 expression in human HeLa cells at 250 to 500 nM after 24 hrs by Western blot analysis; assay type: functional, cell-based; outline: as §3

COc1cccc2c1C(=O)c1c(O)c3c(c(O)c1C2=O)C[C@@](O)(C(=O)CO)C[C@@H]3O[C@H]1C[C@H](N)[C@H](O)[C@H](C)O1 [DOXORUBICIN]
pIC50 [1]: 4.88

CNc1nc(-c2cc(OC)c(OC)c(OC)c2)c(-c2ccc(OC)cc2)s1
inhibition (Bos taurus): 61% | Ratio IC50 (LoVo [2]): 0.8 | pIC50 [3]: 6.90 | pIC50 (LoVo [4]): 6.72 | pIC50 [5]: 5.89 | pIC50 (A549 [6]): 6.86 | pIC50 [7]: 7.82 | pIC50 (HL-60): 7.56 | Ratio IC50 (CCRF-CEM [8]): 1.5 | pIC50 (HeLa [9]): 7.15 | pIC50 [1]: 6.82 | pIC50 (CCRF-CEM [10]): 8.00 | pIC50 (HT-29): 8.20 | pIC50 (Jurkat [11]): 7.46 | pIC50 (MCF7): 7.42 | Ratio IC50 (A549 [12]): 0.9

COc1cc(-c2nc(C)sc2-c2ccc3ccccc3c2)cc(OC)c1OC
Activity (HeLa [13]): Active | Activity (HeLa [14]): inactive | inhibition (Bos taurus): 66% | Ratio IC50 (LoVo [2]): 2.1 | pIC50 [3]: 6.92 | Activity (HeLa [15]): Active | GI50 (PBL): 285 nM | Activity (HeLa [16]): Active | pIC50 (LoVo [4]): 7.14 | pIC50 [5]: 5.96 | Activity (HeLa [17]): Active | Activity (HeLa [18]): inactive | Activity (HeLa [19]): Active | Activity (HeLa [20]): Active | pIC50 [7]: 7.06 | Activity [21]: Active | pIC50 (HL-60): 6.69 | Ratio IC50 (CCRF-CEM [8]): 1.4 | Activity (HeLa [22]): Active | Activity (Jurkat [23]): Active | pIC50 (HeLa [9]): 7.09 | Activity (HeLa [24]): Active | Activity (HeLa [25]): Active | Activity (HeLa [26]): Active | pIC50 [1]: 6.82 | Activity (HeLa [27]): inactive | Activity [28]: Active | pIC50 (CCRF-CEM [10]): 7.21 | pIC50 (HT-29): 6.15 | Activity (HeLa [29]): Active | pIC50 (Jurkat [11]): 7.31 | GI50 at 72 h [30]: 1270 nM | pIC50 (MCF7): 7.48 | Ratio IC50 (A549 [12]): 1 | Activity (HeLa [31]): Active

CNc1nc(-c2cc(OC)c(OC)c(OC)c2)c(-c2ccc(C)cc2)s1
inhibition (Bos taurus): 68% | pIC50 [5]: 5.92 | pIC50 (A549 [6]): 6.90 | pIC50 (HL-60): 7.74 | pIC50 (HeLa [9]): 7.16 | pIC50 (HT-29): 6.37 | pIC50 (Jurkat [11]): 7.72 | pIC50 (MCF7): 8.00

CCOc1ccc(-c2sc(N(C)C)nc2-c2cc(OC)c(OC)c(OC)c2)cc1
pIC50 [5]: < 4.70 | pIC50 (A549 [6]): < 5.00 | pIC50 (HL-60): 6.52 | pIC50 (HeLa [9]): 5.49 | pIC50 (HT-29): 5.22 | pIC50 (Jurkat [11]): 5.38 | pIC50 (MCF7): < 5.00

COc1cc(-c2nc(N(C)C)sc2-c2ccc3ccccc3c2)cc(OC)c1OC
pIC50 [5]: < 4.70 | pIC50 (A549 [6]): 5.54 | pIC50 (HL-60): 5.59 | pIC50 (HeLa [9]): 5.85 | pIC50 (HT-29): 6.14 | pIC50 (Jurkat [11]): 6.08 | pIC50 (MCF7): 5.62

COc1ccc(-c2sc(N(C)C)nc2-c2cc(OC)c(OC)c(OC)c2)cc1
pIC50 [5]: < 4.70 | pIC50 (A549 [6]): < 5.00 | pIC50 (HL-60): 5.72 | pIC50 (HeLa [9]): 5.47 | pIC50 (HT-29): 6.30 | pIC50 (Jurkat [11]): 5.12 | pIC50 (MCF7): 5.08

COc1cc(-c2nc(C)sc2-c2ccc(C(F)(F)F)cc2)cc(OC)c1OC
pIC50 (A549 [6]): 5.37 | pIC50 (HL-60): < 5.00 | pIC50 (HeLa [9]): 5.42 | pIC50 (HT-29): 6.40 | pIC50 (Jurkat [11]): 5.15 | pIC50 (MCF7): < 5.00
